# In ChEMBL document CHEMBL2203103, “Discovery of a novel series of benzimidazole derivatives as diacylglycerol acyltransferase inhibitors” (Bioorg Med Chem Lett, 2012):
# The source made the active and inactive calls. The calls are words filed in the database; no cut-off is given here.
# Assays:
# [1] = molecular target: T1, Diacylglycerol O-acyltransferase 1 (Rattus norvegicus, UniProt Q9ERM3); experiment: (§1) Inhibition of DGAT in rat liver microsomes; design: species or system Microsome
# T1 sequence (Q9ERM3 whole entry): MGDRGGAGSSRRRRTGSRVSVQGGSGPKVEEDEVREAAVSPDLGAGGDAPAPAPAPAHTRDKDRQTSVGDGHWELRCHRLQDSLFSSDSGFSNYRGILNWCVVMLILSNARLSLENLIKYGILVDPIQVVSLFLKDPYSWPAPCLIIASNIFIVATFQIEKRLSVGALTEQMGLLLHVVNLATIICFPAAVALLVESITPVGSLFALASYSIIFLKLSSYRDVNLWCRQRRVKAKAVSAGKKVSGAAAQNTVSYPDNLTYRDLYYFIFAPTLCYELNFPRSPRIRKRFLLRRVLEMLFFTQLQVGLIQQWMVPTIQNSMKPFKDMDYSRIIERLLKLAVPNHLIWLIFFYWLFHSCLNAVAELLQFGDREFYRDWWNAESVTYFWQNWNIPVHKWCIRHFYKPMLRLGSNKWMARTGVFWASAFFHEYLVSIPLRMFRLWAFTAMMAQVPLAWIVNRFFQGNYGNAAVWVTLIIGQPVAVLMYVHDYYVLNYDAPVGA
# Method in brief: (§2)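 DGAT activity was measured in microsomes prepared from rat liver, using a modified version of Coleman's method. IC₅₀ values were determined.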
# Mus musculus [2] = species on record: Mus musculus; experiment: Antiobesity activity in high fat diet-induced obese mouse assessed as decrease in total fat (reference value: 6.75 +/- 1.18 %); format: functional; design: scale not given: the % may be the effect or the level left
# Method in brief: (§3)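 In 6-week-old male diet-induced obese mice, HFD-fed and individually housed (23 °C ± 3 °C, 12-h light–dark, food and water ad libitum), total and retroperitoneal fat were weighed after 5 weeks of treatment. Values are given as (tissue weight/body weight) × 100 and compared with normal-diet and untreated HFD groups.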
# Mus musculus [3] = species on record: Mus musculus; experiment: Antiobesity activity in high fat diet-induced obese mouse assessed as decrease in abdominal and epididymal fat (reference value: 5.34 +/- […]); format: functional; design: scale not given: the % may be the effect or the level left
# [4] = molecular target: T2, Diacylglycerol O-acyltransferase 1 (Homo sapiens) (UniProt O75907); experiment: Residual DGAT activity in human HepG2 cells using [14C]glycerol as substrate assessed as formation of [14C]-triglyceride at 10 uM by chromatographic analysis relative to control
# T2 sequence (whole entry): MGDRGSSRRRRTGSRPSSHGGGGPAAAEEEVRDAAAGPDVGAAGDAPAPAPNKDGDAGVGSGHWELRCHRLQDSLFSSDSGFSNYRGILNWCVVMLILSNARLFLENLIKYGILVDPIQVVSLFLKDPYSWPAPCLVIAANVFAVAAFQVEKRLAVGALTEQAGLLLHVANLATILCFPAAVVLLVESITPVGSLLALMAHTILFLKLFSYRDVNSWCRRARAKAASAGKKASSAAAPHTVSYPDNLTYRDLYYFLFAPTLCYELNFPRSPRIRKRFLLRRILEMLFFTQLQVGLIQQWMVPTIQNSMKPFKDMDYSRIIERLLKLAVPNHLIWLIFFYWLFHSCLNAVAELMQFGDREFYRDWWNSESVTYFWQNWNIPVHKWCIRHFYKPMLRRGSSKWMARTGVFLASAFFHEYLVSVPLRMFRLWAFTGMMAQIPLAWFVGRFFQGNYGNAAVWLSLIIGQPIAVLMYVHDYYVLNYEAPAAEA
# HepG2 = experiment: Cytotoxicity against human HepG2 cells assessed as cell viability after 48 hrs by MTT assay; format: cell-based; details: hepg2, 48 h
# Method in brief: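 HepG2 cells were kept in DMEM with 10% heat-inactivated FBS and 1% penicillin–streptomycin at 37 °C in 5% CO₂. Cells were seeded at 2 × 10⁴ per well, exposed to compound for 48 h, and viability was read by MTT as formazan absorbance at 560 nm.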
# Mus musculus [5] = experiment: Antiobesity activity in high fat diet-induced obese mouse assessed as inhibition of body weight gain at 10 mg/kg after 1 week (reference value: 35.2 +/- 1.57 g); format: functional
# [6] = molecular target: T2, Diacylglycerol O-acyltransferase 1 (Homo sapiens); experiment: Residual DGAT activity in human HepG2 cells using [14C]glycerol as substrate assessed as formation of [14C]-triglyceride at 3 uM by chromatographic analysis relative to control
# Mus musculus [7] = experiment: Antiobesity activity in high fat diet-induced obese mouse assessed as inhibition of body weight gain at 10 mg/kg after 3 weeks (reference value: 45.9 +/- 2.29 g); format: functional
# Mus musculus [8] = species on record: Mus musculus; experiment: Antiobesity activity in high fat diet-induced obese mouse assessed as decrease in retroperitoneal fat (reference value: 1.41 +/- 0.29 %); format: functional; design: scale not given: the % may be the effect or the level left; method in brief: as §3
# Mus musculus [9] = species on record: Mus musculus; experiment: Antidyslipidemic activity in high fat diet-induced obese mouse assessed as decrease in total blood cholesterol level (reference value: 160 +/- 13.9 mg/dl); format: functional
# Mus musculus [10] = species on record: Mus musculus; experiment: Antidyslipidemic activity in high fat diet-induced obese mouse assessed as decrease in blood LDL-cholesterol level (reference value: 119 +/- 14.3 mg/dl); format: functional
# Mus musculus [11] = species on record: Mus musculus; experiment: Antidyslipidemic activity in high fat diet-induced obese mouse assessed as increase in blood HDL-cholesterol level (reference value: 17.4 +/- 2.15 mg/dl); format: functional
# [12] = molecular target: T2, Diacylglycerol O-acyltransferase 1 (Homo sapiens); experiment: Residual DGAT activity in human HepG2 cells using [14C]acetate as substrate assessed as formation of [14C]-triglyceride at 10 uM by chromatographic analysis relative to control
# Mus musculus [13] = experiment: Antiobesity activity in high fat diet-induced obese mouse assessed as inhibition of body weight gain at 10 mg/kg after 2 weeks (reference value: 37.8 +/- 3.55 g); format: functional
# Mus musculus [14] = experiment: Antiobesity activity in high fat diet-induced obese mouse assessed as inhibition of body weight gain at 10 mg/kg after 5 weeks (reference value: 52.9 +/- 1.20 g); format: functional
# Mus musculus [15] = species on record: Mus musculus; experiment: Antidyslipidemic activity in high fat diet-induced obese mouse assessed as decrease in total blood triglyceride level (reference value: 120 +/- 11.2 mg/dl); format: functional
# Mus musculus [16] = experiment: Antiobesity activity in high fat diet-induced obese mouse assessed as inhibition of body weight gain at 10 mg/kg after 4 weeks (reference value: 49.9 +/- 1.24 g); format: functional
# [17] = molecular target: T2, Diacylglycerol O-acyltransferase 1 (Homo sapiens); experiment: Residual DGAT activity in human HepG2 cells using [14C]acetate as substrate assessed as formation of [14C]-triglyceride at 3 uM by chromatographic analysis relative to control
# [18] = molecular target: T3, Diacylglycerol O-acyltransferase 1 (Rattus norvegicus) (UniProt Q9ERM3); experiment: as §1; details: Microsome; method in brief: as §2
# T3 sequence (whole entry): T1 sequence (Q9ERM3 whole entry)
# Mus musculus [19] = species on record: Mus musculus; experiment: Antiobesity activity in high fat diet-induced obese mouse assessed as inhibition of body weight gain after 1 week (reference value: 35.2 +/- 1.57 g); format: functional
# Mus musculus [20] = species on record: Mus musculus; experiment: Antiobesity activity in high fat diet-induced obese mouse assessed as inhibition of body weight gain after 3 weeks (reference value: 45.9 +/- 2.29 g); format: functional
# Mus musculus [21] = species on record: Mus musculus; experiment: Antiobesity activity in high fat diet-induced obese mouse assessed as inhibition of body weight gain after 2 weeks (reference value: 37.8 +/- 3.55 g); format: functional
# Mus musculus [22] = species on record: Mus musculus; experiment: Antiobesity activity in high fat diet-induced obese mouse assessed as inhibition of body weight gain after 4 weeks (reference value: 49.9 +/- 1.24 g); format: functional
# Mus musculus [23] = species on record: Mus musculus; experiment: Antiobesity activity in high fat diet-induced obese mouse assessed as inhibition of body weight gain after 5 weeks (reference value: 52.9 +/- 1.20 g); format: functional
smiles,measurement,setting,value
O=C(c1ccc2[nH]c(COc3ccc(C45CC6CC(CC(C6)C4)C5)cc3)nc2c1)N1CCCCC1,IC50,[1],27.5 µM
COC(=O)c1ccc2[nH]c(COc3ccc(C45CC6CC(CC(C6)C4)C5)cc3)nc2c1,IC50,[1],23 µM
O=C(NC[C@@H]1CCCO1)c1ccc2nc(COc3ccc(C45CC6CC(CC(C6)C4)C5)cc3)[nH]c2c1,IC50,[1],9.5 µM
O=C(NCc1ccco1)c1ccc2[nH]c(COc3ccc(C45CC6CC(CC(C6)C4)C5)cc3)nc2c1,Activity,Mus musculus [2],4.1%
same,Activity,Mus musculus [3],3.16%
same,residual activity,[4],45%
same,Activity,HepG2,> 50 µM
same,Activity,Mus musculus [5],35.1 g
same,residual activity,[6],69.5%
same,Activity,Mus musculus [7],40.8 g
same,IC50,[1],4.4 µM
same,Activity,Mus musculus [8],0.94%
same,Activity,Mus musculus [9],73.2 mg/dL
same,Activity,Mus musculus [10],43.6 mg/dL
same,Activity,Mus musculus [11],21.2 mg/dL
same,residual activity,[12],53%
same,Activity,Mus musculus [13],38.9 g
same,Activity,Mus musculus [14],43.2 g
same,Activity,Mus musculus [15],41.8 mg/dL
same,Activity,Mus musculus [16],42.3 g
same,residual activity,[17],80.9%
CC(C)c1cccc(C(C)C)c1NC(=O)c1ccc2nc(COc3ccc(C45CC6CC(CC(C6)C4)C5)cc3)[nH]c2c1,IC50,[1],> 50 µM
O=C(Nc1ccccc1)c1ccc2[nH]c(COc3ccc(C45CC6CC(CC(C6)C4)C5)cc3)nc2c1,IC50,[1],> 50 µM
O=C(NC[C@H]1CCCO1)c1ccc2nc(COc3ccc(C45CC6CC(CC(C6)C4)C5)cc3)[nH]c2c1,IC50,[1],8.7 µM
O=C(NCc1ccccc1)c1ccc2nc(COc3ccc(C45CC6CC(CC(C6)C4)C5)cc3)[nH]c2c1,IC50,[1],> 50 µM
CC(C)NC(=O)c1ccc2nc(COc3ccc(C45CC6CC(CC(C6)C4)C5)cc3)[nH]c2c1,IC50,[1],20 µM
COc1cc(O)c(CC=C(C)C)c(O)c1C(=O)/C=C/c1ccc(O)cc1,inhibition,[18],Active
CC(C)(C)c1ccc(OCc2nc3cc(C(=O)NCc4ccco4)ccc3[nH]2)cc1,IC50,[1],9 µM
O=C(O)c1ccc2[nH]c(COc3ccc(C45CC6CC(CC(C6)C4)C5)cc3)nc2c1,IC50,[1],> 50 µM
O=C(NCc1cccs1)c1ccc2[nH]c(COc3ccc(C45CC6CC(CC(C6)C4)C5)cc3)nc2c1,IC50,[1],> 50 µM
O=C(NCc1ccccn1)c1ccc2[nH]c(COc3ccc(C45CC6CC(CC(C6)C4)C5)cc3)nc2c1,IC50,[1],20 µM
NC(=O)c1ccc2nc(COc3ccc(C45CC6CC(CC(C6)C4)C5)cc3)[nH]c2c1,IC50,[1],> 50 µM
O=C(c1ccc2[nH]c(COc3ccc(C45CC6CC(CC(C6)C4)C5)cc3)nc2c1)N1CCCC1,IC50,[1],11.3 µM
CCCCCCCCCCC[C@@H](C[C@@H]1OC(=O)[C@H]1CCCCCC)OC(=O)[C@H](CC(C)C)NC=O [ORLISTAT],Activity,Mus musculus [2],3.2%
same,Activity,Mus musculus [3],2.45%
same,Activity,Mus musculus [19],33.6 g
same,Activity,Mus musculus [8],0.75%
same,Activity,Mus musculus [20],39.1 g
same,Activity,Mus musculus [9],53.8 mg/dL
same,Activity,Mus musculus [10],20.5 mg/dL
same,Activity,Mus musculus [11],30.3 mg/dL
same,Activity,Mus musculus [21],37.4 g
same,Activity,Mus musculus [15],40.8 mg/dL
same,Activity,Mus musculus [22],40 g
same,Activity,Mus musculus [23],41.2 g
O=C(NCc1ccco1)c1ccc2nc(COc3ccccc3)[nH]c2c1,IC50,[1],> 50 µM
CN(C)C(=O)c1ccc2nc(COc3ccc(C45CC6CC(CC(C6)C4)C5)cc3)[nH]c2c1,IC50,[1],> 50 µM
Cc1ccoc1CNC(=O)c1ccc2nc(COc3ccc(C45CC6CC(CC(C6)C4)C5)cc3)[nH]c2c1,IC50,[1],25.4 µM
CC1(C)Oc2ncnc(N)c2N=C1c1ccc([C@H]2CC[C@H](CC(=O)O)CC2)cc1,IC50,[1],3.1 µM
O=C(NCc1ccco1)c1ccc2nc(COc3ccc(-c4ccccc4)cc3)[nH]c2c1,IC50,[1],> 50 µM
Cc1ccc(CNC(=O)c2ccc3nc(COc4ccc(C56CC7CC(CC(C7)C5)C6)cc4)[nH]c3c2)o1,IC50,[1],11.4 µM
